High-throughput results as filed in PubChem.
T cruzi inh – blocks replication of Trypanosoma cruzi; T. cruzi beta-gal in NIH3T3, luminescence, 90 h; inhibition, % (test concentration not listed); actives 1.4% (n = 300,000);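 active = mean inhibition across valid replicates above about 55%, limit read from the data; inconclusive = mean below that limit but half or more replicates reach it; inactive = mean below it, under half of replicates reach it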;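 also: signal also drops with host cell toxicity which is not excluded here; 0% = plate median of DMSO wells and 100% = zero luminescence signal; higher percent means less beta-gal luminescence so fewer parasites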
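System: NIH/3T3 fibroblasts plus reporter T. cruzi. Medium: DMEM plus 2% FBS. Probe or stimulus: 5000 reporter trypomastigotes per well. Compound: single 50 nL compound addition per well in DMSO. Incubation: co-culture of at least 90 h after 3 h attachment. Detection: GalScreen β-gal luminescence, detergent lysis, 60 min. Evaluation: parasite load inhibition, %.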
NLRP3 yeast inh – NALP3 inhibition in yeast. actives 0.39% (n = 330,000). Yeast reconstituted NLRP3/ASC/caspase-1, beta-gal luminescence, 24 h. inhibition, % at 10 µM. AID 2825;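 active = inhibition of 50% or more; inactive = inhibition below 50%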;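 also: plate controls were induced DMSO wells for no effect and uninduced yeast grown without galactose for full effect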
Mdm2 MdmX PPI – human Mdm2/MdmX binding inhibition | O15151+Q00987 | SaOS-2 split-luciferase Mdm2/MdmX complementation, luminescence | inhibition, % at 8 µM | actives 3% (n = 330,000) | AID 485346;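 active = inhibition of at least 50% at 8 µM in the primary screen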
Target sequence (O15151 whole entry, looked up): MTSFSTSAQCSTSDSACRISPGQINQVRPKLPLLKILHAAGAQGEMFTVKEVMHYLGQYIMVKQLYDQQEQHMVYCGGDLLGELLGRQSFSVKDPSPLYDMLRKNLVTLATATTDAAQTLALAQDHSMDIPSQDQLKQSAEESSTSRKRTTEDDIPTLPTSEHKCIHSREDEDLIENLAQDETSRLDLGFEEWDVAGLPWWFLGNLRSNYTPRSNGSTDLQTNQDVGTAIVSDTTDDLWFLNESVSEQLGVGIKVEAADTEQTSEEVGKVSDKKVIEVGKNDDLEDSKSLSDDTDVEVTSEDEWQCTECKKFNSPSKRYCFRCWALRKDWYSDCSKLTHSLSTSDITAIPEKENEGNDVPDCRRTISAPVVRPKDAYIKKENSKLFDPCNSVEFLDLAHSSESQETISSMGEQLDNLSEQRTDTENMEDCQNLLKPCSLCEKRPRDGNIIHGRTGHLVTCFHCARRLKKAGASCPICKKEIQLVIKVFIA
Target sequence (Q00987 whole entry, looked up): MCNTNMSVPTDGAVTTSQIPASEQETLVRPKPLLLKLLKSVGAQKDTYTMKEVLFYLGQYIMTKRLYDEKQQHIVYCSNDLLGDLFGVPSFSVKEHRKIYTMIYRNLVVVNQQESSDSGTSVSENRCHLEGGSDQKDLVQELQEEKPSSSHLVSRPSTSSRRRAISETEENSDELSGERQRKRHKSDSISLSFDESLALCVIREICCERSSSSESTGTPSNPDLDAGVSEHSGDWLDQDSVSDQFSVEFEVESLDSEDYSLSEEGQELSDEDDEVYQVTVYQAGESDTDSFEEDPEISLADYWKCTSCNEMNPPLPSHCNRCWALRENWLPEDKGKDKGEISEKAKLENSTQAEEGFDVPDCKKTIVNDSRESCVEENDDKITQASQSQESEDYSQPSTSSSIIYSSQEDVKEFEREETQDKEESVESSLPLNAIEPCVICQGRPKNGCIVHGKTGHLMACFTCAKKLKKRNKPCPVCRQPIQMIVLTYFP
CSC inhib – cancer stem cell inhibition; cancer stem cell-like cells viability, luminescence; inhibition, % at 7.5 µM; actives 1.1% (n = 300,000); AID 2717; in the data active = inhibition above about 75%; inconclusive = no clear call, values can overlap the other calls; tested in HMLE shEcad cells
Beta cell apopt – beta cell apoptosis inhibition; INS-1E cytokine-induced death, ATP luminescence, 48 h; percent of positive-control rescue, neutral wells zero; actives 0.8% (n = 300,000); protection from apoptosis, % (no concentration beside the values); AID 435005;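 active = Every replicate reaches about 75%, or at least half do and their mean reaches it too, limit read from the data; inconclusive = At least half of replicates reach the limit but their mean does not; inactive = Under half of replicates reach the limit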;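 also: 0% = cytokine-treated negative control wells and 100% = positive control rescue; higher means more ATP so stronger rescue from cytokine killing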
Calb FLC – affects C. albicans growth with fluconazole; actives 0.57% (n = 300,000); C. albicans CaCi-2 + fluconazole, Alamar Blue growth, 48 h; growth inhibition, % (concentration not given with the values);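 active = growth inhibition above about 58% in most replicates, limit read from the data, passing the limit was not always enough; inconclusive = exactly half the replicates above a set limit; inactive = most replicates below a set limit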;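 also: all wells also contain fluconazole at 8 µg/ml as a sub-toxic cotreatment; 0% = median of DMSO wells and 100% = median of geldanamycin control wells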
Starred values were filed as active, the others as inactive; ? = inconclusive; . = no result shown. Sampled rows, rich in hits. Any-hit rate of the full collection: about 5.3%.

SMILES	T cruzi inh	NLRP3 yeast inh	Mdm2 MdmX PPI	CSC inhib	Beta cell apopt	Calb FLC
Cc1ccc2[nH]c(=O)c(CN(CCCN(C)C)C(=S)NCCc3ccccc3)cc2c1	84*	14	31	7	0	10
O=C(CN1CCN(Cc2ccccc2)CC1)Nc1ccc(N2CCOCC2)cc1	-17	-6	20	-13	.	49
C/C(=N/NC(=O)c1cccs1)c1c(C)[nH]n(-c2nc3ccccc3s2)c1=O	0	12	3	59	79*	?
C(=N\Nc1nc(-c2ccccc2)cs1)/c1ccncc1	19	31	-57	-7	.	-7
Cc1ccc(N(Cc2ccccc2)C(=O)c2ccc(C)c(S(=O)(=O)N3CCOCC3)c2)cc1	.	13	23	.	4	.
Cc1ccc(NP(=O)(c2ccc(N(C)C)cc2NC(=O)c2cccs2)N2CCOCC2)cc1 (configuration not stated)	57*	6	10	33	9	3
CCCN(CCC)CC(O)CN(c1cc([N+](=O)[O-])ccc1OC)S(=O)(=O)c1ccccc1 (configuration not stated)	-19	5	5	-2	-5	-6
O=C(CC(c1ccccc1)c1ccccc1O)NCCc1ccccc1 (configuration not stated)	-1	6	-9	-1	-10	17
CN(CCNC(=O)CCCOc1cc(=O)n(C)c2ccccc12)Cc1ccccc1	35	4	24	-4	7	?
Cc1ccc(OCC(=O)Nc2cc(S(=O)(=O)N3CCOCC3)ccc2N2CCCC2)cc1	.	17	24	.	.	.
O=C(CNC(=S)N(Cc1ccccc1)Cc1ccccc1F)NCCc1ccc(Cl)cc1	85*	8	4	?	13	3
CCOc1ccc(CC(=O)Nc2c(C(N)=O)oc3ccccc23)cc1OCC	0	12	6	-14	-3	1
Cc1cc(OC(=O)c2ccc(F)cc2)c([N+](=O)[O-])c(=O)[nH]1	-2	-14	0	-2	2	-5
O=C(CNc1cccc([N+](=O)[O-])c1)N/N=C/c1ccc([N+](=O)[O-])o1	68*	20	3	0	93*	-2
COc1cc(NC(=O)c2ccc(F)cc2)ccc1NC(=O)c1cc2ccccc2o1	-17	7	19	-10	.	-7
Cc1cc(NC(=O)c2cncc(Br)c2)n(-c2ccccn2)n1	-3	.	.	.	.	-11
O=C1/C(=C\c2ccc(O)c(O)c2)SC(=S)N1Cc1ccccc1	4	35	40	104*	-1	18
O=C(c1cc2sccc2n1Cc1ccccc1)N1CCN(c2nc3ccccc3s2)CC1	44	-2	14	7	99*	1
C[C@@H](CSc1ccc(Br)cc1)CN1CC[C@H](C(C)(C)C)CCC1=O	.	13	-2	123*	-3	.
CCn1c(SCC(=O)Nc2sc3c(c2C#N)CCCC3)nnc1-c1ccco1	55*	9	-25	0	3	-7
CC(CC(=O)N1CCN(c2ccc(C(F)(F)F)cn2)CC1)n1ccnc1 (configuration not stated)	67*	5	8	-5	4	7
Cc1ccc(S(=O)(=O)NCC(c2cccnc2)N2CCN(Cc3ccccc3)CC2)cc1 (configuration not stated)	57*	13	14	8	-2	0
COc1ccc(CNC(=S)Nc2ccc3nc(N4CCN(C)CC4)cc(C)c3c2)cc1	37	-7	40	43	-1	36
CCn1c(C(=O)NC2CCC(C)CC2)cc2sccc21 (configuration not stated)	5	6	-29	3	-3	-4
O=C(NCc1ccccc1)c1cc(-c2cccs2)on1	-5	37	-29	12	6	-15
SMILES	T cruzi inh	NLRP3 yeast inh	Mdm2 MdmX PPI	CSC inhib	Beta cell apopt	Calb FLC
O=C(Nc1ccccc1O)c1ccc2c(c1)C(=O)N(N1C(=O)c3ccccc3C1=O)C2=O	-16	9	30	-8	-6	0
CCN1C(=O)C(CC(=O)Nc2ccc(OC)cc2)N(CCCN2CCN(c3ccc(F)cc3)CC2)C1=S (configuration not stated)	16	-6	28	81*	7	-2
CN1CCC(=C2c3ccccc3C=Cc3ccccc32)CC1	20	16	46	-9	3	.
O=C(Nc1cccc(-n2cccn2)c1)C1CCCN(Cc2ccccc2F)C1 (configuration not stated)	11	6	3	6	-1	6
CCOC(=O)CNc1nc(C(C)(C)C)nc2c1nnn2Cc1ccccc1Cl	61*	13	16	-7	.	2
COC(=O)N/N=C/c1ccc(Oc2ccccc2)cc1	-3	38	7	-1	-5	-17
CNC(=S)N(CCc1c(C)[nH]c2ccc(Cl)cc12)Cc1cccs1	60*	28	49	25	-5	2
Cc1ccc(CN(C(=O)c2csnn2)C(C(=O)NC2CCCC2)c2ccccn2)cc1 (configuration not stated)	-2	6	3	-19	1	8
CCc1ccc2nc(N(CCN(C)C)C(=O)c3ccc4ncsc4c3)sc2c1	64*	18	2	13	-7	0
COc1cccc(-c2nn(C)c3sc(C(=O)NCc4ccc5c(c4)OCO5)cc23)c1	26	9	40	11	2	9
NNc1nc(-c2ccccc2)cs1	63*	12	25	7	-6	?
CC(C)(C)c1ccc(C(=O)NCc2ccc(Cl)cc2)cc1	24	7	4	4	-8	-6
O=C(Nc1ccc(Cl)c(Cl)c1)Nc1nccs1	10	-72	19	95*	19	64
C[C@@H]1CC[C@]2(C(=O)O)CC[C@]3(C)C(=CCC4[C@]56CC[C@@](O)(OC5)C(C)(C)C6CC[C@]43C)C2[C@H]1C (some centres not stated)	.	21	29	96*	3	.
Cc1oc2c(cc(NS(=O)(=O)c3ccc(Cl)cc3)c3ccccc32)c1C(=O)O	.	13	4	-8	-5	13
CC(C)c1csc(CN2CCC(CO)(Cc3cccc(F)c3)CC2)n1	68*	20	5	-2	-4	-3
O=C(c1ccc(-c2ccccc2)cc1)C1CCCN(Cc2ccncc2)C1 (configuration not stated)	55*	48	-14	34	12	20
O=C1/C(=C\c2cc([N+](=O)[O-])ccc2O)SC(=S)N1Cc1ccc(Cl)cc1	-1	.	.	104*	4	86*
Clc1ccccc1Nc1nnc(-c2ccncc2)s1	24	37	-66	70	75*	-2
Cc1cccc2cc(CN(CCCN(C)C)C(=S)NCCc3ccccc3)c(=O)[nH]c12	62*	-10	28	1	5	6
CCCCCCc1ccc(N2C[C@H](CCCCC)[C@@H](CC(=O)NCc3ccccc3)C2=O)cc1	0	4	29	31	5	-1
